ChEMBL document CHEMBL1157638, “Fluorescent epigenetic small molecule induces expression of the tumor suppressor ras-association domain family 1A and inhibits human prostate xenograft” (J Med Chem, 2010)
Calls of active or inactive are those of the source. No cut-off for these calls is given here.

Experiments:
NCI-H226 [1] = test: Growth inhibition of human NCI-H226 cells assessed as cell growth at 1 nM relative to untreated control; assay type: functional; settings: read-out: Activity
MOLT-4 = test: Growth inhibition of human MOLT4 cells assessed as cell growth at 10 uM relative to untreated control; assay type: functional; settings: read-out: Activity
SNB-75 = test: Growth inhibition of human SNB75 cells assessed as cell growth at 10 nM relative to untreated control; assay type: functional; settings: read-out: Activity
NCI-H226 [2] = test: Growth inhibition of human NCI-H226 cells assessed as cell growth at 10 nM relative to untreated control; assay type: functional; settings: read-out: Activity
PC-3 [3] = test: Growth inhibition of human PC3 cells; assay type: functional
SK-MEL-28 = test: Growth inhibition of human SK-MEL-28 cells assessed as cell growth at 10 uM relative to untreated control; assay type: functional; settings: read-out: Activity
UACC-257 [4] = test: Growth inhibition of human UACC257 cells assessed as cell growth at 1 nM relative to untreated control; assay type: functional; settings: read-out: Activity
Malme-3M = test: Growth inhibition of human MALME-3M cells assessed as cell growth at 1 uM relative to untreated control; assay type: functional; settings: read-out: Activity
786-0 [5] = test: Growth inhibition of human 786-0 cells; assay type: functional
COLO 205 = test: Growth inhibition of human COLO205 cells assessed as cell growth at 10 uM relative to untreated control; assay type: functional; settings: read-out: Activity
Method in brief: (§1)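 Run externally at the National Cancer Institute as a 59-cell-line panel screen, with concentrations up to 100 μM. Growth was scored relative to control, where negative growth or total cell kill was possible. Data are in the Supporting Information.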

BT-549 = test: Growth inhibition of human BT549 cells assessed as cell growth at 1 nM relative to untreated control; assay type: functional; settings: read-out: Activity
NCI/ADR-RES = test: Growth inhibition of human NCI/ADR-RES cells assessed as cell growth at 1 nM relative to untreated control; assay type: functional; settings: read-out: Activity
786-0 [6] = test: Growth inhibition of human 786-0 cells assessed as cell growth at 1 nM relative to untreated control; assay type: functional; settings: read-out: Activity
NCI-H460 = test: Growth inhibition of human NCI-H460 cells assessed as cell growth at 1 nM relative to untreated control; assay type: functional; settings: read-out: Activity
HCT-116 [7] = test: Growth inhibition of human HCT116 cells; assay type: functional; method in brief: as §1
LOX IMVI = test: Growth inhibition of human LOXIMVI cells assessed as cell growth at 1 uM relative to untreated control; assay type: functional; settings: read-out: Activity
HCT-116 [8] = test: Growth inhibition of human HCT116 cells assessed as cell growth at 1 uM relative to untreated control; assay type: functional; settings: read-out: Activity; method in brief: as §1
PC-3 [9] = test: Cytostatic against human PC3 cells up to 30 uM after 24 hrs by trypan blue exclusion method; assay type: functional, cell-based
Method in brief: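 PC-3 cells were seeded in triplicate at 1.5 × 10⁴ cells/well and grown in phenol red-free IMEM with 10% FBS at 37 °C, 5% CO₂. After 24 h they were treated with DMSO or 1, 5, 15, 30 or 60 μM compound for 24 h. Cells were then trypsinized, and live and dead cells were counted by 0.4% trypan blue exclusion on a hemocytometer. Values are mean ± SEM of three independent observations.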

U-251 [10] = test: Growth inhibition of human U251 cells; assay type: functional
EKVX = test: Growth inhibition of human EKVX cells assessed as cell growth at 10 nM relative to untreated control; assay type: functional; settings: read-out: Activity; method in brief: as §1
HL-60(TB) = test: Growth inhibition of human HL-60(TB) cells assessed as cell growth at 1 uM relative to untreated control; assay type: functional; settings: read-out: Activity
SW-620 = test: Growth inhibition of human SW620 cells assessed as cell growth at 10 nM relative to untreated control; assay type: functional; settings: read-out: Activity
MDA-MB-231 [11] = test: Growth inhibition of human MDA-MB-231 cells assessed as cell growth at 10 uM relative to untreated control; assay type: functional; settings: read-out: Activity
SNB-19 [12] = test: Growth inhibition of human SNB19 cells; assay type: functional
OVCAR-5 = test: Growth inhibition of human OVCAR5 cells assessed as cell growth at 1 nM relative to untreated control; assay type: functional; settings: read-out: Activity
[13] = Growth inhibition of human […] cells assessed as cell growth at 100 nM relative to untreated control; assay type: functional; settings: read-out: Activity
SF-295 = test: Growth inhibition of human SF295 cells assessed as cell growth at 1 nM relative to untreated control; assay type: functional; settings: read-out: Activity
RXF 393 = test: Growth inhibition of human RXF393 cells assessed as cell growth at 1 uM relative to untreated control; assay type: functional; settings: read-out: Activity
PC-3 [14] = test: Antitumor activity against human PC3 cells xenografted in athymic BALB/c mouse assessed as reduction in tumor volume at 10 mg/kg, ip dosed every other day for 28 days relative to untreated control; assay type: functional; parameters: scale not given: the % may be the effect or the level left; settings: route intraperitoneal
Method in brief: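 Male athymic Balb/c nude mice (18-22 g) got 3 × 10⁶ PC-3 cells subcutaneously in the right axillary region. After one week they were randomized into two groups of four. Dosing was 10 mg/kg ip or vehicle once every other day for 28 days. Vehicle was DMSO stock diluted in 1:1 PEG 400/PBS. Tumour volume was measured by caliper as length × width × height/2. Data are mean ± SEM (n = 4).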

Mus musculus = test: Toxicity in BALB/c mouse up to 550 mg/kg, po; assay type: organism-based; parameters: dose 550 mg/kg, route oral; settings: in vivo
TK-10 = test: Growth inhibition of human TK10 cells assessed as cell growth at 10 uM relative to untreated control; assay type: functional; settings: read-out: Activity
[15] = Growth inhibition of human […] cells assessed as cell growth at 10 uM relative to untreated control; assay type: functional; settings: read-out: Activity
UACC-257 [16] = test: Growth inhibition of human UACC257 cells assessed as cell growth at 10 nM relative to untreated control; assay type: functional; settings: read-out: Activity
SK-MEL-2 = test: Growth inhibition of human SK-MEL-2 cells assessed as cell growth at 10 uM relative to untreated control; assay type: functional; settings: read-out: Activity
SF-539 = test: Growth inhibition of human SF539 cells assessed as cell growth at 1 nM relative to untreated control; assay type: functional; settings: read-out: Activity
T47D = test: Growth inhibition of human T47D cells assessed as cell growth at 10 nM relative to untreated control; assay type: functional; settings: read-out: Activity
OVCAR-8 = test: Growth inhibition of human OVCAR8 cells assessed as cell growth at 10 nM relative to untreated control; assay type: functional; settings: read-out: Activity
HT-29 = test: Growth inhibition of human HT-29 cells assessed as cell growth at 1 nM relative to untreated control; assay type: functional; settings: read-out: Activity
MDA-MB-231 [17] = test: Growth inhibition of human MDA-MB-231 cells assessed as cell growth at 100 nM relative to untreated control; assay type: functional; settings: read-out: Activity
U-251 [18] = test: Growth inhibition of human U251 cells assessed as cell growth at 100 nM relative to untreated control; assay type: functional; settings: read-out: Activity
NCI-H23 = test: Growth inhibition of human NCI-H23 cells; assay type: functional
SNB-19 [19] = test: Growth inhibition of human SNB19 cells assessed as cell growth at 1 nM relative to untreated control; assay type: functional; settings: read-out: Activity
[20] = read-out: LC50 (the source's name)

COc1ccc2c(c1)[nH]c1c(C)c(OS(=O)(=O)c3cccc4c(N(C)C)cccc34)ccc12
growth at 0.001 µM (NCI-H226 [1]): 91% | growth at 10 µM (MOLT-4): 7% | growth at 0.01 µM (SNB-75): 118% | growth at 0.01 µM (NCI-H226 [2]): 88% | GI50 (PC-3 [3]): 39.3 µM | TGI (PC-3 [3]): > 100 µM | CC50 (PC-3 [3]; [20]): > 100 µM | growth at 10 µM (SK-MEL-28): 19% | growth at 0.001 µM (UACC-257 [4]): 100% | growth at 1 µM (Malme-3M): 22% | GI50 (786-0 [5]): 5.42 µM | TGI (786-0 [5]): > 100 µM | CC50 (786-0 [5]; [20]): > 100 µM | growth at 10 µM (COLO 205): 1% | growth at 0.001 µM (BT-549): 100% | growth at 0.001 µM (NCI/ADR-RES): 107% | growth at 0.001 µM (786-0 [6]): 101% | growth at 0.001 µM (NCI-H460): 102% | GI50 (HCT-116 [7]): 4.38 µM | TGI (HCT-116 [7]): > 100 µM | CC50 (HCT-116 [7]; [20]): > 100 µM | growth at 1 µM (LOX IMVI): 31% | growth at 1 µM (HCT-116 [8]): 25% | Activity (PC-3 [9]): Active | GI50 (U-251 [10]): 4.28 µM | TGI (U-251 [10]): > 100 µM | CC50 (U-251 [10]; [20]): > 100 µM | growth at 0.01 µM (EKVX): 96% | growth at 1 µM (HL-60(TB)): -9% | growth at 0.01 µM (SW-620): 104% | growth at 10 µM (MDA-MB-231 [11]): 40% | GI50 (SNB-19 [12]): 7.88 µM | TGI (SNB-19 [12]): > 100 µM | CC50 (SNB-19 [12]; [20]): > 100 µM | growth at 0.001 µM (OVCAR-5): 107% | growth at 0.1 µM [13]: 90% | growth at 0.001 µM (SF-295): 94% | growth at 1 µM (RXF 393): -29% | Activity (PC-3 [14]): 40% | Activity (Mus musculus): Non-toxic | growth at 10 µM (TK-10): 6% | growth at 10 µM [15]: -2% | growth at 0.01 µM (UACC-257 [16]): 109% | growth at 10 µM (SK-MEL-2): 18% | growth at 0.001 µM (SF-539): 104% | growth at 0.01 µM (T47D): 53% | growth at 0.01 µM (OVCAR-8): 103% | growth at 0.001 µM (HT-29): 98% | growth at 0.1 µM (MDA-MB-231 [17]): 85% | growth at 0.1 µM (U-251 [18]): 92% | GI50 (NCI-H23): 4.08 µM | TGI (NCI-H23): > 100 µM | CC50 (NCI-H23; [20]): > 100 µM | growth at 0.001 µM (SNB-19 [19]): 97%
